Assay results as given in ChEMBL document CHEMBL5653631, “A Potent and Selective ULK1 Inhibitor Suppresses Autophagy and Sensitizes Cancer Cells to Nutrient Stress” (iScience, 2018).
One block for each compound: values may come before it.

How the values were obtained:
[1] = target: T1, Serine/threonine-protein kinase tousled-like 1 (Homo sapiens) (UniProt Q9UKI8); assay: Inhibition of human recombinant TLK1 at 500 nM in presence of ATP by radiometric assay relative to control
T1 sequence (whole entry): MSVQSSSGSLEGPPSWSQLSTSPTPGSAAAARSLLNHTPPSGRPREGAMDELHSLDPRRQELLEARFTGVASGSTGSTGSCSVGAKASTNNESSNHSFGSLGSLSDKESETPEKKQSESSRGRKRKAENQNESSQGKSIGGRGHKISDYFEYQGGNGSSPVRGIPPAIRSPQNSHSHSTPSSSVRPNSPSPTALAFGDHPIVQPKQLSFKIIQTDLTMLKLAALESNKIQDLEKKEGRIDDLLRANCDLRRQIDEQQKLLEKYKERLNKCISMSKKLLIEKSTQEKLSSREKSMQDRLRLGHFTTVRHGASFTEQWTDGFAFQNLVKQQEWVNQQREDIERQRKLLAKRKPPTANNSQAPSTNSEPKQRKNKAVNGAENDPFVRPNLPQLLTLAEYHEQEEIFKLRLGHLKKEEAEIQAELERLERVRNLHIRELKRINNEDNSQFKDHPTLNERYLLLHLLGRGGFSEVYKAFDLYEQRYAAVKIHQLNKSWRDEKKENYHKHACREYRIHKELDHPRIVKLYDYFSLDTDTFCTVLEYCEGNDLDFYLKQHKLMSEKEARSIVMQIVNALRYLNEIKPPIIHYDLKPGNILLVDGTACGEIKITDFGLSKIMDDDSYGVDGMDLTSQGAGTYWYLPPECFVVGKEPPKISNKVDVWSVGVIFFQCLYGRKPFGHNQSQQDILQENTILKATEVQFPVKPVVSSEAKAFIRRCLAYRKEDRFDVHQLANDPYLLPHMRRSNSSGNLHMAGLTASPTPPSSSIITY

[2] = target: Dual specificity protein kinase CLK4 (Homo sapiens) (UniProt Q9HAZ1); assay: Inhibition of human recombinant CLK4 at 500 nM in presence of ATP by radiometric assay relative to control
[3] = target: Receptor-interacting serine/threonine-protein kinase 2 (Homo sapiens) (UniProt O43353); assay: Inhibition of human recombinant RIPK2 at 500 nM related to control ULK1
[4] = target: T2, Tyrosine-protein kinase receptor TYRO3 (Homo sapiens) (UniProt Q06418); assay: Inhibition of human recombinant TYRO3 at 500 nM related to control ULK1
T2 sequence (whole entry): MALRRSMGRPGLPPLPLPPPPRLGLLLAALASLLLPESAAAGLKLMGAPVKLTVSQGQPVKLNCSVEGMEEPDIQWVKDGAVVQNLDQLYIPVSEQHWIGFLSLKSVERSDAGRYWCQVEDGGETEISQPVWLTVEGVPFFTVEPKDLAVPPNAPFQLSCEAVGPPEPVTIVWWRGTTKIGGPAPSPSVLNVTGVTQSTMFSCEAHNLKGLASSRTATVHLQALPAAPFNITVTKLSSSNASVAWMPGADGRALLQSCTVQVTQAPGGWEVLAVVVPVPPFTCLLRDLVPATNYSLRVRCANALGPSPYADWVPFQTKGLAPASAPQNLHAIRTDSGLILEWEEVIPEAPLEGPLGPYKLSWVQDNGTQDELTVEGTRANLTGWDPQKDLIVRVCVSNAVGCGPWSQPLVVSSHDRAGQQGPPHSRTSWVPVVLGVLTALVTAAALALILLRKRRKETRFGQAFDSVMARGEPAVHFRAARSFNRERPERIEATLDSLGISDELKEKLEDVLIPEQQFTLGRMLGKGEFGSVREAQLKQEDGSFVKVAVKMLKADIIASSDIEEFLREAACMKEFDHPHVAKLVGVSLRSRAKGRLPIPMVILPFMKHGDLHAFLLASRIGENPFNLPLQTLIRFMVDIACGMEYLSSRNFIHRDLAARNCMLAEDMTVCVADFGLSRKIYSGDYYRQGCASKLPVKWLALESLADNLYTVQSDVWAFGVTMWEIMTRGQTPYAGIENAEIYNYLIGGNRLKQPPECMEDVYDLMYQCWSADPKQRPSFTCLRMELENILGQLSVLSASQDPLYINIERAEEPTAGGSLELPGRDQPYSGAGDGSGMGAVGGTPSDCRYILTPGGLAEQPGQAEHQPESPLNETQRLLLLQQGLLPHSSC

[5] = target: T3, Aurora kinase C (Homo sapiens) (UniProt Q9UQB9); assay: Inhibition of human recombinant AurC at 15 nM related to control ULK1
T3 sequence (whole entry): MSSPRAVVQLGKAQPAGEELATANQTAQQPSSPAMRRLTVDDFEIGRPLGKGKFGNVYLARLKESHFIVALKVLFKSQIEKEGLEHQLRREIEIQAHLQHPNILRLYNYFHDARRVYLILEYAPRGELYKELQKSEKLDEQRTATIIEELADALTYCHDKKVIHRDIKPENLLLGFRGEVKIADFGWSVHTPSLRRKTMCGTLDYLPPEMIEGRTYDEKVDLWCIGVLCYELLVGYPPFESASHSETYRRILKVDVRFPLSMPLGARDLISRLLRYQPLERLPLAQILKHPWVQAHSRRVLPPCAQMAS

[6] = target: Ephrin type-A receptor 4 (Homo sapiens) (UniProt P54764); assay: Inhibition of human recombinant EphA4 at 15 nM related to control ULK1
[7] = target: Tyrosine-protein kinase Blk (Homo sapiens) (UniProt P51451); assay: Inhibition of human recombinant BLK at 40 nM related to control ULK1
Method in brief: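 Radiometric activity assays in a panel of 327 human recombinant kinases, each run in duplicate at one inhibitor concentration. Activity remaining is expressed as percent of vehicle control, and percent inhibition is calculated as 100% minus percent activity remaining.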

Sequence of Tyrosine-protein kinase Blk (Homo sapiens) (P51451 2-505 limits assumed): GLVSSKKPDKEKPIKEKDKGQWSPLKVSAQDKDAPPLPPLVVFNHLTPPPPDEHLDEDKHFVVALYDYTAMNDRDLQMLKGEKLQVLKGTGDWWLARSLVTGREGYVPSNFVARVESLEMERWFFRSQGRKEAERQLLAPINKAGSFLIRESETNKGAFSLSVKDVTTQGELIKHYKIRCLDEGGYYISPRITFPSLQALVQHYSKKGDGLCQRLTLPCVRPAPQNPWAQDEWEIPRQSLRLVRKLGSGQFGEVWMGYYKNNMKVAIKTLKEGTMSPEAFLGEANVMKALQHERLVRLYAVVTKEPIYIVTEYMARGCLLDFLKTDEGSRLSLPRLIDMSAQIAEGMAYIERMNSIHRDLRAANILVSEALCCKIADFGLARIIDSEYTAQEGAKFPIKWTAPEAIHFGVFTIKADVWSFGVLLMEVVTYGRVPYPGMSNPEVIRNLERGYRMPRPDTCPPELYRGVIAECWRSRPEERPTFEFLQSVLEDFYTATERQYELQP
Sequence of Ephrin type-A receptor 4 (Homo sapiens) (P54764 whole entry): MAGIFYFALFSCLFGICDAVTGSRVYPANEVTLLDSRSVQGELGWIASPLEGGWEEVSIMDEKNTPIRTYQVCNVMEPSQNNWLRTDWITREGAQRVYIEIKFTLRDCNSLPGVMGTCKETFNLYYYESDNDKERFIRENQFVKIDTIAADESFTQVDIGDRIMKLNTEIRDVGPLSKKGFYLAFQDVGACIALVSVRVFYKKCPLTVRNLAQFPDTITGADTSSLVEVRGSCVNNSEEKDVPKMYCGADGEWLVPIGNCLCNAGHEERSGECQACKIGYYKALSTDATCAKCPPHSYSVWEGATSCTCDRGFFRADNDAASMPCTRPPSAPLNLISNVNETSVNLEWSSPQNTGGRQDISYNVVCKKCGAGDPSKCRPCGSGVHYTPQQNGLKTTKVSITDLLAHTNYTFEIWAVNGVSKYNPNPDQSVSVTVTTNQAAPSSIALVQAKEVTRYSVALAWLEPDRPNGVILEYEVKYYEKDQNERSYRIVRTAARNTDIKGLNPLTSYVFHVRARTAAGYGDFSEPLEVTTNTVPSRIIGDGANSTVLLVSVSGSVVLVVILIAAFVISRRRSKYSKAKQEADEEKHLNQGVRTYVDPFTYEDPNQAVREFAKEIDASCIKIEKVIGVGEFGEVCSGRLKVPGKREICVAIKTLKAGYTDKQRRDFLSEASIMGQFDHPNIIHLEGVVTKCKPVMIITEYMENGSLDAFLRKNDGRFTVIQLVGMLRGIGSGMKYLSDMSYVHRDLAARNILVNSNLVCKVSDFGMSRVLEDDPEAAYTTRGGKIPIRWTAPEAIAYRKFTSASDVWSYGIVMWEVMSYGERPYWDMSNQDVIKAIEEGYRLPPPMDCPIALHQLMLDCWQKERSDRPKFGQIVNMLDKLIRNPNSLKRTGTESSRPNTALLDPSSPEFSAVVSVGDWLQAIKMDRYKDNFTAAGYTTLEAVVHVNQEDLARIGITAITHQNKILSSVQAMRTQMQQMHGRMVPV
Sequence of Dual specificity protein kinase CLK4 (Homo sapiens) (Q9HAZ1 whole entry, looked up): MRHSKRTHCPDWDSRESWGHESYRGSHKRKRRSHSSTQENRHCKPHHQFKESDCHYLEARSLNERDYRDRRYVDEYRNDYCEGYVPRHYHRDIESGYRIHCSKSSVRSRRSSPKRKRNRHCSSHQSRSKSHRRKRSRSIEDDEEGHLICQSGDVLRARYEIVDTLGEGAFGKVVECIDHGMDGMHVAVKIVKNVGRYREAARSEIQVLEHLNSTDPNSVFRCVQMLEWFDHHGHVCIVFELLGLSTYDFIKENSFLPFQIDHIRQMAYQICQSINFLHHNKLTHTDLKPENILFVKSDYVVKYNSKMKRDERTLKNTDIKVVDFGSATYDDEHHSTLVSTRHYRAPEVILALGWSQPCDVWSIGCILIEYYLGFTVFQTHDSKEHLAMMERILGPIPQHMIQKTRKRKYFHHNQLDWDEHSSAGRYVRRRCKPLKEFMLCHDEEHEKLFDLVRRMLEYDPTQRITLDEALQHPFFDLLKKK
Sequence of Receptor-interacting serine/threonine-protein kinase 2 (Homo sapiens) (O43353 whole entry): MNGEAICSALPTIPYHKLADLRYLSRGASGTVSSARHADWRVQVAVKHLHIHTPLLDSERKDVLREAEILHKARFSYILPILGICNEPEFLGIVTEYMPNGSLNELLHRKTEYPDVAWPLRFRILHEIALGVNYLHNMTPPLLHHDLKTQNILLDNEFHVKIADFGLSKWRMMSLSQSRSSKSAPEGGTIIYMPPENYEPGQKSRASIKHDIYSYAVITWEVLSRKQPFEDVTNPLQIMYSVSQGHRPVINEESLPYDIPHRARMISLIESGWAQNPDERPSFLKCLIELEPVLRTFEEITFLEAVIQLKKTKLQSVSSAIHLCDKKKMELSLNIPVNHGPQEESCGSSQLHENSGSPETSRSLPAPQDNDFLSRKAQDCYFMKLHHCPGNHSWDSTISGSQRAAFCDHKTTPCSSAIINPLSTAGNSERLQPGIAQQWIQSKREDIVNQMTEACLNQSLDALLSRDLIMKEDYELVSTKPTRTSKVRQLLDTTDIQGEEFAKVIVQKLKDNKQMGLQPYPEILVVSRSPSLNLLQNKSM

- inhibition [1]: 0%
- inhibition [2]: 8%
- fold change (FC) [3]: 0
- fold change (FC) [4]: 0.14
SMILES: CNC(=O)c1ccccc1Oc1nc(Nc2cc(OC)c(OC)c(OC)c2)ncc1Br

- fold change (FC) [5]: 0.09
- fold change (FC) [6]: 0
SMILES: CC(C)[C@H](NC(=O)c1cc(-c2cnn3cc(-c4ccc(OCCN5CCCCC5)cc4)cnc23)cs1)C(F)(F)F

- fold change (FC) [7]: 0.23
SMILES: O=C(N[C@@H](C1CC1)C(F)(F)F)c1cc(-c2cnn3cc(-c4ccc(F)cc4)cnc23)cs1
